{
  "source": "ChEMBL document CHEMBL3124940",
  "about": "“Design, synthesis and biological evaluation of D-ring opened galantamine analogs as multifunctional anti-Alzheimer agents” (Eur J Med Chem, 2014)",
  "key": {"[1]": {"target": "Acetylcholinesterase (Electrophorus electricus, UniProt O42275)", "sequence (O42275 whole entry)": "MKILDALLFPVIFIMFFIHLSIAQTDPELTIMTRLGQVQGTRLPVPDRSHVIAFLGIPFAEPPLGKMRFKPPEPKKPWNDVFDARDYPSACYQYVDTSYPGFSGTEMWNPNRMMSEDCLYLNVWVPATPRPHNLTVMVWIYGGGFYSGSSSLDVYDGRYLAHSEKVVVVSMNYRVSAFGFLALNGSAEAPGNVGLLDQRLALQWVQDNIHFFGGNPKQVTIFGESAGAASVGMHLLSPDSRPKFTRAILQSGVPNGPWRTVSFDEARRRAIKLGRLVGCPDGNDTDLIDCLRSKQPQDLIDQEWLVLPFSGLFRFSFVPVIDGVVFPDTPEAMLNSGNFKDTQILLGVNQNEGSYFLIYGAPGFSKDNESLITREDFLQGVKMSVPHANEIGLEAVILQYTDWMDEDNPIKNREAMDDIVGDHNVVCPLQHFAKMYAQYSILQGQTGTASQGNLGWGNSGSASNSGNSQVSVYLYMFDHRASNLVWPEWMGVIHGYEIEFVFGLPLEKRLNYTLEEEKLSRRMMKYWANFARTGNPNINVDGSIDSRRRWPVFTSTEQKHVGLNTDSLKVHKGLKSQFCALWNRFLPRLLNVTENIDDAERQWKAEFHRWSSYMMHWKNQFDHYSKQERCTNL", "test": "Inhibition of electric eel AChE using acetylthiocholine iodide as substrate preincubated for 5 mins followed by substrate addition measured after 5 mins by Ellman's method"}, "[2]": {"target": "Cholinesterase (Equus caballus, UniProt P81908)", "sequence (P81908 whole entry)": "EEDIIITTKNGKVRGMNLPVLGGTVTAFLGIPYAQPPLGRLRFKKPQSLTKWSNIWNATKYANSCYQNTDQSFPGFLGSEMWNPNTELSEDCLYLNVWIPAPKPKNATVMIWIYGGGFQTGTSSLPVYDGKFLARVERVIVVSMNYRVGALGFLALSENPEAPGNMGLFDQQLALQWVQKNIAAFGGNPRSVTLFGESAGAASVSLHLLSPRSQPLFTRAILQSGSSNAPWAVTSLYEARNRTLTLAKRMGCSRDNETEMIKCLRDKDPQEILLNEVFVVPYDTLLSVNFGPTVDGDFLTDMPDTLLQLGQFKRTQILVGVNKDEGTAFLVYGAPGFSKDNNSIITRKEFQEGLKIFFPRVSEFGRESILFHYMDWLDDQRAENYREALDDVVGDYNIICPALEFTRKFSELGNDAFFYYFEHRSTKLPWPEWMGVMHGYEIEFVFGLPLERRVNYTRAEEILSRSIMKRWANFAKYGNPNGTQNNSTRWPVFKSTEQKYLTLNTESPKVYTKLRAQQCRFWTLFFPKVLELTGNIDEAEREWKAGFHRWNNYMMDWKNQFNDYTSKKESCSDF", "test": "Inhibition of equine serum BChE using butyrylthiocholine iodide as substrate preincubated for 5 mins followed by substrate addition measured after 5 mins by Ellman's method", "method_in_brief": "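Ellman's method with equine serum BChE and butyrylthiocholine iodide; DTNB read-out at 412 nm, 25 °C. Phosphate buffer pH 8.0. At least five concentrations (normally 10^-4 to 10^-9 M), each in triplicate, to build the inhibition curve. Data are means of at least three determinations.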"}, "[3]": {"test": "Selectivity ratio of IC50 for electric eel AChE to IC50 for equine serum BChE", "method_in_brief": "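AChE is electric eel Type VI-S with acetylthiocholine; BChE is equine serum with butyrylthiocholine. At least five concentrations, each in triplicate. Ratio = IC50(AChE)/IC50(BChE).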"}, "[4]": {"test_system": "Rattus norvegicus", "test": "Antialzheimer activity in Wistar rat scopolamine-induced cognition impairment model assessed as decrease in amount of errors plus baits not found during exploration at 1 umol/100 g body weight, ip treated for 5 mins prior to scopolamine-challenge measured after 20 to 120 mins by eight-arm radial maze test", "format": "functional, organism-based", "method_in_brief": "(§1)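 Female 60-day-old Wistar rats (Han:Wist) trained in an eight-arm radial maze to error-free trials under 60 s on three consecutive days; each animal served as its own control. Test agent given i.p. in saline 5 min before scopolamine (0.05 mg/100 g b. wt., i.p. in saline). Errors plus baits not found after 10 min, and total searching time, recorded before and 20, 60, 120 min after scopolamine; n = 14, mean ± SEM.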"}, "[5]": {"test": "Induction of nitric oxide release in PBS at 100 uM at pH 7.4 after 24 hrs by Griess method relative to control", "format": "physicochemical", "conditions": "buffer, pH 7.4, 24 h", "method_in_brief": "(§2)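 Test compound at 100 µM in phosphate buffer pH 7.4, alone or with 90 µL rat serum added, incubated 37 °C for 24 h. Griess reagent added, then 30 min at 37 °C with gentle shaking; absorbance read at 540 nm and blank-corrected. Nitrite quantified against an NaNO2 calibration curve and expressed as % of a theoretical 1 mol NO per mol nitrate; n = 3.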"}, "[6]": {"test": "Induction of nitric oxide release in PBS at 100 uM at pH 7.4 after 24 hrs by Griess method in presence of rat serum", "format": "physicochemical", "conditions": "pH 7.4, 24 h", "method_in_brief": "as §2"}, "[7]": {"test_system": "Rattus norvegicus", "test": "Toxicity in Wistar rat assessed as change in movement at 1 umol/100 g body weight, ip", "format": "organism-based", "conditions": "in vivo"}, "[8]": {"test_system": "Rattus norvegicus", "test": "Antialzheimer activity in Wistar rat scopolamine-induced cognition impairment model assessed as total exploration time at 1 umol/100 g body weight, ip treated for 5 mins prior to scopolamine-challenge by eight-arm radial maze test relative to control", "format": "functional", "method_in_brief": "as §1"}, "[9]": {"test_system": "Rattus norvegicus", "test": "Toxicity in Wistar rat scopolamine-induced cognition impairment model assessed as change in movement at 1 umol/100 g body weight, ip", "format": "organism-based", "conditions": "in vivo", "method_in_brief": "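60-day-old female Wistar rats were trained in an eight-arm radial maze to no errors in under 60 s on 3 consecutive days; each rat served as its own control. Compound in saline was given i.p., then scopolamine (0.05 mg/100 g, saline, i.p.) 5 min later. Errors plus baits not found after 10 min and total searching time were recorded before and 20, 60 and 120 min after scopolamine; n = 14, mean ± SEM.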"}},
  "note": "pIC50: −log10 of the molar value. Calls of active or inactive are those of the source. The calls are words filed in the database; no cut-off is given here.",
  "data": [
    {"molecule": "CC(C)NCc1cccc2oc3cc(O)ccc3c12", "values": [
      {"measurement": "pIC50", "setting": "[1]", "result": 4.65},
      {"measurement": "pIC50", "setting": "[2]", "result": 4.74},
      {"measurement": "Ratio IC50", "setting": "[3]", "result": 1.23}
    ]},
    {"molecule": "COc1ccc2c(c1)[nH]c1cccc(CN(C(=O)CCO[N+](=O)[O-])C(C)C)c12", "values": [
      {"measurement": "Activity", "setting": "[4]", "result": "Active"},
      {"measurement": "pIC50", "setting": "[1]", "result": 5.66},
      {"measurement": "pIC50", "setting": "[2]", "result": 5.60},
      {"measurement": "Ratio IC50", "setting": "[3]", "result": 0.88},
      {"measurement": "Activity", "setting": "[5]", "result": 4.8, "unit": "%"},
      {"measurement": "Activity", "setting": "[6]", "result": "Active"},
      {"measurement": "Activity", "setting": "[7]", "result": "Non-toxic"},
      {"measurement": "Time", "setting": "[8]", "result": 107, "unit": "s"},
      {"measurement": "Activity", "setting": "[9]", "result": "Non-toxic"}
    ]},
    {"molecule": "CCNCc1cccc2oc3cc(OC)ccc3c12", "values": [
      {"measurement": "pIC50", "setting": "[1]", "result": 4.72},
      {"measurement": "pIC50", "setting": "[2]", "result": 4.65},
      {"measurement": "Ratio IC50", "setting": "[3]", "result": 0.85}
    ]},
    {"molecule": "COc1ccc2c(c1)oc1cccc(CNCc3ccccc3)c12", "values": [
      {"measurement": "pIC50", "setting": "[1]", "result": "< 4.30"},
      {"measurement": "pIC50", "setting": "[2]", "result": 4.74}
    ]},
    {"molecule": "CCN(CC)Cc1cccc2oc3cc(OC)ccc3c12", "values": [
      {"measurement": "pIC50", "setting": "[1]", "result": 4.41},
      {"measurement": "pIC50", "setting": "[2]", "result": 4.56},
      {"measurement": "Ratio IC50", "setting": "[3]", "result": 1.43}
    ]},
    {"molecule": "COc1ccc2c(c1)[nH]c1cccc(CNCc3ccccc3)c12", "values": [
      {"measurement": "pIC50", "setting": "[1]", "result": "< 4.30"},
      {"measurement": "pIC50", "setting": "[2]", "result": 4.52}
    ]}
  ]
}
